Assay [1] deals with MIA PaCa-2. The experiment in a line: Effect on GLI1 gene expression in human MIAPaCa2 cells at 400 nM after 24 hrs by RNA sequence analysis relative to control. The class given is functional. Summed up: (§1)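 PANC-1 (0.35 x 10^6) or MIA PaCa-2 (1.5 x 10^6) cells seeded overnight in 60 mm plates, then exposed to 400 nM compound for 6 or 24 h; untreated cells as controls. Cells were mycoplasma-free and STR-certified. Differential expression by RNA-seq, called at FDR < 0.1.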

Assay [2] has as its system MIA PaCa-2. The experiment in a line: Effect on SHC2 gene expression in human MIAPaCa2 cells at 400 nM after 24 hrs by RNA sequence analysis relative to control. The class given is functional. Summed up: (§2)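 RNA-seq: cells seeded overnight in 60 mm plates (PANC-1 0.35 x 10^6, MIA PaCa-2 1.5 x 10^6 cells/well), then exposed to 400 nM compound for 6 or 24 h against untreated controls. Cell lines mycoplasma-free by RNA-capture ELISA and STR-profiled. Differentially expressed genes called at FDR < 0.1.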

The test system of assay [3] is PANC-1. The experiment in a line: Effect on IGF2 gene expression in human PANC1 cells at 400 nM after 6 hrs by RNA sequence analysis relative to control. The class given is functional. Summed up:
as §1

The test system of assay [4] is PANC-1. Nature of the assay: Effect on PFKL gene expression in human PANC1 cells at 400 nM after 24 hrs by RNA sequence analysis relative to control. The class given is functional.
For assay [5], the system named is MIA PaCa-2. The experiment in a line: Effect on RPTOR gene expression in human MIAPaCa2 cells at 400 nM after 6 hrs by RNA sequence analysis relative to control. The class given is functional. Summed up: as §2
Assay [6] deals with PANC-1. The experiment in a line: Effect on CTBP1 gene expression in human PANC1 cells at 400 nM after 6 hrs by RNA sequence analysis relative to control. The class given is functional. Summed up: as §1
The subject of assay [7] is MIA PaCa-2. Nature of the assay: Effect on TEAD2 gene expression in human MIAPaCa2 cells at 400 nM after 24 hrs by RNA sequence analysis relative to control. The class given is functional. Summed up:
as §2

The species entered for a further assay is Homo sapiens. The experiment in a line: Stabilization of G-quadruplex DNA in human PANC1 cells assessed as increase in 53BP1 foci at 400 nM after 24 hrs by FITC/Cy5/DAPI staining based immunofluorescence assay relative to control. The class given is cell-based. Summed up:
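PANC-1 cells (8 x10^4 on coverslips) treated 24 h at 37 °C, or left untreated. Fixed in 4% paraformaldehyde, permeabilized with 0.1% Triton X-100, blocked in 2% milk. Stained with BG4 (20 nM), anti-FLAG and anti-53BP1, then Alexa-488/647 secondaries with DAPI. Deconvolved 100x z-stacks, 50-100 nuclei per replicate, three biological replicates; nuclear foci counted.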

Assay [8] concerns PANC-1. Nature of the assay: Effect on TP73 gene expression in human PANC1 cells at 400 nM after 24 hrs by RNA sequence analysis relative to control. The class given is functional. Summed up:
as §2

Assay [9] deals with MIA PaCa-2. Nature of the assay: Antitumor activity against human MIAPaCa2 cells xenografted in CD-1 nude mouse assessed as change in tumor volume at 10 mg/kg, iv administered twice weekly for 4 weeks measured on day 29 relative to control. The class given is functional. Summed up:
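Female CD-1 nude mice (2-3 months, 20−25 g) given 5 x 10^6 MIA PaCa-2 cells subcutaneously in right flank with Matrigel; dosing began once tumors were established (approx. 13 days, mean 0.05 cm3). Eight mice/group, IV in saline twice weekly for 28 days (8 doses) against a saline group. Tumors measured by calliper (length × width × height × π/6), with body weight. Student's t test.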
For orientation: In xenograft studies the graft and the host belong to different species.

Assay [10] concerns MIA PaCa-2. The experiment in a line: Effect on GLI2 gene expression in human MIAPaCa2 cells at 400 nM after 24 hrs by RNA sequence analysis relative to control. The class given is functional. The procedure, abridged:
as §1

The structures appear in SMILES notation.

As for `O=C1c2ccc3c4c(c(NCCN5CCCC5)cc(c24)C(=O)N1CCCN1CCOCC1)C(=O)N(CCCN1CCOCC1)C3=O`, the log2FC in the assay on MIA PaCa-2 [1] is -0.64; in the assay with MIA PaCa-2 [2] it was -1.96; in the assay on PANC-1 [3], -1.15; with PANC-1 [4], -0.98; in the assay on MIA PaCa-2 [5], -1.41; in the assay on PANC-1 [6], -0.66. For the same compound, the log2FC in the assay with MIA PaCa-2 [7] is reported as -0.91; in the assay on PANC-1 [8], -0.99; in the assay on MIA PaCa-2 [10] it was -1.24. In addition, in the assay listed under Homo sapiens, the fold change (FC) was found to be 2. Besides, in the assay with MIA PaCa-2 [9], the Activity is given as -53.3%.

The values above are taken from ChEMBL document CHEMBL4020827, “Targeting Multiple Effector Pathways in Pancreatic Ductal Adenocarcinoma with a G-Quadruplex-Binding Small Molecule” (J Med Chem, 2018).
